Measured values as given in PMC6620028 (Cancer cell, 2019).

Assays:
AML and other cancers = details: early phase clinical trials against AML and other cancers, ref Arrillaga-Romany et al., 2017, Kline et al., 2016, Stein et al.; cited from earlier work
[1] = test system: normal hematopoietic cells; assay: Effect on normal hematopoietic cells; details: 72 hr
[2] = test system: OCI-AML2, OCI-AML3, TEX, Z138, HCT-116, HeLa, OC316, SUM159 cells; assay: Growth and viability of leukemia, lymphoma and solid tumor cell lines; assay type: cell-based, human; details: 72 hr
[3] = test system: ONC201-resistant Z138 cells (ONC-R Z138); assay: Growth and viability, ONC201-resistant Z138; assay type: cell-based, human; details: ONC-R Z138 compared with parental Z138
OCI-AML2 cells = assay: Alamar blue viability assay, OCI-AML2; assay type: cell-based, human; details: read-out: IC50, growth and viability, OCI-AML2, 72-hr exposure
[4] = test system: Z138 cells with D190A ClpP overexpression; assay: Z138 xenograft with D190A ClpP overexpression; assay type: in vivo, NSG mice; details: ONC212 50 mg/kg every other day, oral gavage; D190A ClpP group
Procedure, shortened: (§1)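 Female NSG mice (n = 7 per group) received two million luciferase-labelled Z138 cells transfected with a WT or D190A mutant CLPP-overexpressing vector. Engraftment was confirmed by bioluminescence imaging on day 9 post-transplantation. Test compound (50 mg/kg) or water vehicle was then given by oral gavage every other day until moribund. Tumour burden was followed weekly by IVIS luminescence until day 31, and survival was recorded.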

[5] = target: T1, human ClpP (recombinant WT) (Homo sapiens, UniProt Q16740); assay: ClpP FITC-casein degradation, cell-free fluorescence assay; assay type: biochemical; details: positive cooperativity
T1 sequence (Q16740 57-277): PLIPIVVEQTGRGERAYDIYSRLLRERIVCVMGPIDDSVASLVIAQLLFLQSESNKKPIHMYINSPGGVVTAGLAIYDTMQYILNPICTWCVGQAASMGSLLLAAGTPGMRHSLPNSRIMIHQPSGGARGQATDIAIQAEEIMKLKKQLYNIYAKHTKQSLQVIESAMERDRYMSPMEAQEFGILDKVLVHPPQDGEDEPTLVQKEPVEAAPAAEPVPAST

[6] = target: T1, human ClpP (recombinant WT); assay: ClpP Clptide fluorogenic peptide cleavage assay; assay type: biochemical; details: read-out: EC50, ClpP cleavage of FAPHMALVPC (Clptide); without ClpX
[7] = test system: CLPP+/+ T-REx HEK293 cells; assay: Alamar blue viability, CLPP+/+ T-REx HEK293; assay type: cell-based, human; details: T-REx HEK293, 72 hr
[8] = test system: primary AML patient samples; assay: Apoptosis in primary AML patient samples; assay type: cell-based, human; details: 72 hr; including high risk cytogenetics and molecular mutations
recombinant D190A ClpP = recombinant D190A ClpP (Homo sapiens, UniProt Q16740, D190A); assay: D190A ClpP enzymatic assays; assay type: biochemical; details: peptide or protein substrates
Chain of recombinant D190A ClpP (Q16740 57-277 D190A): as the sequence (Q16740 57-277) above, with D134A counted along it

ClpP = ClpP (Homo sapiens, UniProt Q16740); assay: Gel-based α-casein degradation assay; assay type: biochemical; details: 3 hr, without ClpX
Chain of ClpP (Q16740 57-277): as the sequence (Q16740 57-277) above

[9] = target: T1, human ClpP (recombinant WT); assay: ClpP AC-WLA-AMC fluorogenic peptide cleavage assay; assay type: biochemical; details: read-out: EC50, ClpP cleavage of AC-WLA-AMC; without ClpX
[10] = target: T1, human ClpP (recombinant WT); assay: ClpP Ac-Phe-hArg-Leu-ACC fluorogenic peptide cleavage assay; assay type: biochemical; details: read-out: EC50, ClpP cleavage of Ac-Phe-hArg-Leu-ACC; without ClpX
[11] = target: endogenous ClpP in OCI-AML2 (Homo sapiens, UniProt Q16740); assay: Cellular thermal shift assay; assay type: cell-based; details: at concentrations associated with activation in the enzymatic assays
Chain of endogenous ClpP in OCI-AML2 (Q16740 57-277): as above

[12] = test system: Z138 cells with WT ClpP overexpression; assay: Z138 xenograft with WT ClpP overexpression; assay type: in vivo, NSG mice; details: ONC212 50 mg/kg every other day, oral gavage, WT ClpP group
Procedure, shortened: as §1

[13] = test system: CLPP-/- T-REx HEK293 cells; assay: Alamar blue viability, CLPP-/- T-REx HEK293; assay type: cell-based, human; details: T-REx HEK293, 72 hr

Molecule: Cc1ccccc1CN1C(=O)C2=C(CCN(Cc3ccccc3)C2)N2CCN=C12 [ONC201]
- Serious adverse events in clinical trials (AML and other cancers): without serious adverse events reported yet
- Effect on normal hematopoietic cells [1]: had little effect
- IC50 values, growth and viability [2]: low micromolar

Molecule: CC[C@]1(O)C[C@H]2CN(CCc3c([nH]c4ccccc34)[C@@](C(=O)OC)(c3cc4c(cc3OC)N(C=O)[C@H]3[C@@](O)(C(=O)OC)[C@H](OC(C)=O)[C@]5(CC)C=CCN6CC[C@]43[C@@H]65)C2)C1 [vincristine]
- Growth and viability / sensitivity of ONC201-resistant Z138 cells [3]: retained similar sensitivity

Molecule: COc1cccc2c1C(=O)c1c(O)c3c(c(O)c1C2=O)C[C@@](O)(C(=O)CO)C[C@@H]3O[C@H]1C[C@H](N)[C@H](O)[C@H](C)O1 [adriamycin]
- Growth and viability / sensitivity of ONC201-resistant Z138 cells [3]: retained similar sensitivity

Molecule: Acyldepsipeptide 1 [ADEP1]
- IC50 (OCI-AML2 cells): 50 µM

Molecule: O=C1C2=C(CCN(Cc3ccccc3)C2)N2CCN=C2N1Cc1ccc(C(F)(F)F)cc1 [ONC212]
- Tumor burden / anti-tumor activity (luciferase, IVIS imaging) [4]: no discernable anti-tumor activity
- Hill coefficient (FITC-casein data) [5]: 4.98 ± 0.47
- EC50 [6]: 3.37 µM
- Growth and viability of CLPP+/+ cells [7]: reduced the growth and viability
- Apoptosis in primary AML patient samples [8]: induced apoptosis
- Growth and viability / sensitivity of ONC201-resistant Z138 cells [3]: cross-resistant
- Activation of proteolytic activity of D190A ClpP (recombinant D190A ClpP): could not activate proteolytic activity
- Degradation of α-casein by ClpP (SDS-PAGE) (ClpP): induced cleavage of α-casein without the need for ClpX
- EC50 [9]: 0.18 µM
- Effect on normal hematopoietic cells [1]: had little effect
- EC50 [10]: 0.37 µM
- Binding of endogenous ClpP in cells (CETSA) [11]: bound endogenous ClpP
- Tumor burden (luciferase, IVIS imaging) [12]: significantly reduced
- Median survival ([12]; vehicle 49 days): 55 days
- Growth and viability of CLPP-/- cells [13]: but not CLPP^−/− cells
- IC50 values, growth and viability [2]: nanomolar range
